{"source": "paper PMC8892239", "about": "(EFSA Journal, 2022)", "key": {"[1]": {"test": "Metabolism of 14C-EQ in liver microsomes", "type": "in vitro ADME, rat, laying hen and goat", "conditions": "10 and 100 µM, 37°C, 2 h", "in_short": "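Liver microsomes were used. Hen (Isa-Warren) and goat (Deutsche Edelziege/Burenziege) microsomes were prepared in-house; rat microsomes were commercial. Incubation was with ring-¹⁴C(U)-labelled test compound at 10 and 100 µM, 37°C, 2 h.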"}, "[2]": {"test": "Antioxidant efficacy, storage of complete feed for sows", "conditions": "for peroxide value after 3 months of storage: basal feed 47.3 meq O2/kg fat"}, "weaned piglets": {"test_system": "weaned piglets", "test": "Tolerance study in weaned piglets", "type": "in vivo", "in_short": "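128 piglets (Pietrain × crossbred, both sexes) entered the study at 28 days old and 8.1 kg. They were housed four per pen (two males, two females) in 32 pens and acclimatised for 6 days. Four mash diets were fed: 0, 50, 150 or 300 mg/kg feed, with eight replicate pens per diet.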"}, "Lumbriculus variegatus": {"test_system": "Lumbriculus variegatus", "test": "Water-sediment test, OECD 225, 28 days", "type": "in vivo", "in_short": "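Lumbriculus variegatus test per OECD 225 in spiked artificial sediment, run for 28 days. Nominal levels were 18.8, 37.5, 75, 150, 300 and 600 mg/kg sediment DW, with four replicates each. An untreated control and a solvent control were run, six replicates each.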"}, "[3]": {"test_system": "Brassica napus (oilseed rape)", "test": "Seedling emergence and seedling growth test, OECD 208", "type": "in vivo", "conditions": "21 days", "in_short": "(§1)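 Soil was spiked with the test compound; measured concentrations were checked against nominal. From 50% emergence in controls, emergence, survival and visible phytotoxicity were recorded weekly for 21 days. At the end, emergence, survival, shoot fresh weight and visible damage were recorded. Effect concentrations were derived from dose–response curves.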"}, "laying hens": {"test_system": "laying hens", "test": "Tolerance study in laying hens", "type": "in vivo, HyLine Brown layers", "conditions": "50 mg ethoxyquin/kg feed"}, "Atlantic salmon": {"test_system": "Atlantic salmon", "test": "Tolerance study in Atlantic salmon", "type": "in vivo, Salmo salar L."}, "Caenorhabditis elegans": {"test_system": "Caenorhabditis elegans", "test": "Sediment toxicity test, ISO 10872, 96 h", "type": "in vivo", "in_short": "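GLP sediment test with Caenorhabditis elegans per ISO 10872. Sediment levels were 25.6, 64, 160, 400 and 1,000 mg/kg sediment DW, with four replicates per control and per concentration. Fertility, reproduction and growth were read 96 h after the nematodes were added.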"}, "Adsorption coefficient": {"test": "Adsorption coefficient", "type": "physicochemical", "in_short": "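Koc estimated under GLP per OECD 121 from the HPLC retention time of the test compound. Runs were done at pH 6.5 and at pH 2.5 because the compound ionises at soil-relevant pH.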"}, "[4]": {"test": "Stability of EQ in complete feed for chickens for fattening", "type": "physicochemical", "conditions": "50, 150 or 500 mg EQ/kg feed"}, "[5]": {"test": "Stability of EQ in a vitamin/mineral premixture", "type": "physicochemical", "conditions": "premixture with 5% EQ"}, "soil microflora": {"test_system": "soil microflora", "test": "Nitrogen Transformation Test, OECD 216", "in_short": "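Soil nitrogen transformation test per OECD 216, assessed on day 28. An effect was judged as deviation from control, with 25% as the criterion. A maximum variation below 15% was the validity criterion.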"}, "[6]": {"conditions": "cited from earlier work; for Water solubility: ref EFSA, 2010"}, "[7]": {"test": "Oxygen bomb method, feed for sows"}, "Pisum sativum (pea)": {"test_system": "Pisum sativum (pea)", "test": "Seedling emergence and seedling growth test, OECD 208", "type": "in vivo", "conditions": "21 days", "in_short": "as §1"}, "[8]": {"test": "Antioxidant efficacy, storage of complete feed for chickens for fattening"}, "dairy cows": {"test_system": "dairy cows", "test": "36-day feeding study with lactating cows", "type": "in vivo, Holstein cows", "conditions": "up to 10× the maximum recommended level, fed for 36 days"}, "[9]": {"test": "Residues of EQ and metabolites/TPs in cattle tissues", "type": "in vivo", "conditions": "for concentration at 42 days: Holstein, bovine, oral, 50 mg EQ/kg complete feed; for residue in muscle, highest value: LOQs as above"}, "[10]": {"conditions": "5,000 mg/kg feed (EQ4), 90 days"}, "[11]": {"conditions": "10,000 mg/kg feed (EQ5), 90 days"}}, "note": "Values joined by “and” are separate entries in the source; they are usually repeats but may differ in a detail not shown here. Identical values can stand only once. Like-named read-outs stand apart in the source and are kept apart here."}
{"smiles": "CCOc1ccc2c(c1)C(C)=CC(C)(C)N2", "note": "[EQ, 6‐ethoxy‐1,2‐dihydro‐2,2,4‐trimethylquinoline]", "values": [{"measurement": "extent of metabolism", "setting": "[1]", "result": "metabolised extensively"}, {"measurement": "number of metabolites identified", "setting": "[1]; irrespective of origin", "result": 18}, {"measurement": "EQ content after 3 months of storage", "setting": "[2]; 25 mg EQ/kg feed (EQ25)", "result": "completely disappeared"}, {"measurement": "peroxide value after manufacturing", "setting": "[2]; 25 mg EQ/kg feed (EQ25)", "result": 0.89, "unit": "meq O2/kg fat"}, {"measurement": "peroxide value after 3 months of storage", "setting": "[2]; 25 mg EQ/kg feed (EQ25)", "result": "approx. 23.8"}, {"measurement": "peroxide value after manufacturing", "setting": "[2]; 50 mg EQ/kg feed (EQ50)", "result": 1.36, "unit": "meq O2/kg fat"}, {"measurement": "reduction of EQ after 3 months of storage", "setting": "[2]; 50 mg EQ/kg feed (EQ50)", "result": "approx. 80%"}, {"measurement": "peroxide value after 3 months of storage", "setting": "[2]; 50 mg EQ/kg feed (EQ50)", "result": "~13.6"}, {"measurement": "zootechnical parameters", "setting": "weaned piglets; 50, 150 or 300 mg/kg feed, 42 days", "result": "not different from those of the control group"}, {"measurement": "margin of safety", "setting": "weaned piglets; maximum use level 50 mg ethoxyquin/kg feed", "result": "at least six"}, {"measurement": "EC10 for total number of worms/reproduction and total biomass per replicate", "setting": "Lumbriculus variegatus", "result": "148 mg test item/kg sediment DW and 148 ^* mg test item/kg sediment DW"}, {"measurement": "NOEC for total number of worms and reproduction", "setting": "Lumbriculus variegatus", "result": "150 mg test item/kg sediment DW"}, {"measurement": "mortality", "setting": "Lumbriculus variegatus; 300 mg/kg sediment DW", "result": 50, "unit": "%"}, {"measurement": "mortality", "setting": "Lumbriculus variegatus; 600 mg/kg sediment DW", "result": 100, "unit": "%"}, {"measurement": "EC50, shoot fresh weight", "setting": "[3]", "result": 155.6, "unit": "mg/kg"}, {"measurement": "margin of safety", "setting": "laying hens", "result": 10, "unit": "×"}, {"measurement": "condition factor", "setting": "Atlantic salmon; 5,000 mg/kg feed (EQ4)", "result": 1.3, "unit": "g/mL"}, {"measurement": "daily feed intake", "setting": "Atlantic salmon; 5,000 mg/kg feed (EQ4)", "result": 2.9, "unit": "g/fish per day"}, {"measurement": "specific growth rate", "setting": "Atlantic salmon; 5,000 mg/kg feed (EQ4)", "result": 0.8, "unit": "% bw per day"}, {"measurement": "total feed intake", "setting": "Atlantic salmon; 5,000 mg/kg feed (EQ4)", "result": 255, "unit": "g/fish"}, {"measurement": "bw gain", "setting": "Atlantic salmon; [10]", "result": 276, "unit": "g"}, {"measurement": "final bw", "setting": "Atlantic salmon; [10]", "result": 537, "unit": "g"}, {"measurement": "condition factor", "setting": "Atlantic salmon; 10,000 mg/kg feed (EQ5)", "result": 1.1, "unit": "g/mL"}, {"measurement": "daily feed intake", "setting": "Atlantic salmon; 10,000 mg/kg feed (EQ5)", "result": 1.1, "unit": "g/fish per day"}, {"measurement": "final salmon length", "setting": "Atlantic salmon; 10,000 mg/kg feed (EQ5)", "result": 29, "unit": "cm"}, {"measurement": "specific growth rate", "setting": "Atlantic salmon; 10,000 mg/kg feed (EQ5)", "result": 0.1, "unit": "% bw per day"}, {"measurement": "total feed intake", "setting": "Atlantic salmon; 10,000 mg/kg feed (EQ5)", "result": 100, "unit": "g/fish"}, {"measurement": "bw gain", "setting": "Atlantic salmon; [11]", "result": 38, "unit": "g"}, {"measurement": "final bw", "setting": "Atlantic salmon; [11]", "result": 301, "unit": "g"}, {"measurement": "mortality", "setting": "Atlantic salmon; up to 10,000 mg/kg feed, 90 days", "result": "No fish died"}, {"measurement": "EC10 for fertility and growth", "setting": "Caenorhabditis elegans", "result": "> 1,000 mg/kg sediment DW"}, {"measurement": "EC10 for reproduction", "setting": "Caenorhabditis elegans", "result": 727, "unit": "mg/kg sediment DW"}, {"measurement": "NOEC for fertility, reproduction and growth", "setting": "Caenorhabditis elegans", "result": 400, "unit": "mg/kg sediment DW"}, {"measurement": "Koc (used for Phase II exposure assessment)", "setting": "Adsorption coefficient", "result": 331, "unit": "L/kg"}, {"measurement": "Log Koc", "setting": "Adsorption coefficient; pH 2.5", "result": 1.55}, {"measurement": "estimated Koc", "setting": "Adsorption coefficient; pH 2.5", "result": 35}, {"measurement": "Log Koc", "setting": "Adsorption coefficient; pH 6.5", "result": 2.52}, {"measurement": "estimated Koc", "setting": "Adsorption coefficient; pH 6.5", "result": 331}, {"measurement": "EQ losses", "setting": "[4]; after 90 days at 40°C, 75% RH", "result": "about 80%"}, {"measurement": "EQ losses", "setting": "[4]; after 90 days, ambient conditions", "result": "30–50%"}, {"measurement": "EQ disappeared", "setting": "[5]; 90 days at 25°C, 60% RH", "result": "About 50%"}, {"measurement": "time to a similar (about 50%) decline of EQ", "setting": "[5]; at 40°C", "result": 8, "unit": "days"}, {"measurement": "deviation from control", "setting": "soil microflora; day 28, 10.70 mg test item/kg soil DW", "result": "< 25", "unit": "%"}, {"measurement": "effect on soil nitrogen transformation", "setting": "soil microflora; day 28, highest tested concentration 10.70 mg test item/kg soil DW", "result": "no adverse effects"}, {"measurement": "Water solubility", "setting": "[6]; pH 5, 20°C", "result": 101, "unit": "µg/mL"}, {"measurement": "Water solubility", "setting": "[6]; pH 7, 20°C", "result": 60, "unit": "µg/mL"}, {"measurement": "Solubility at pH 7 (input for PEC)", "setting": "[6]; pH 7", "result": 60, "unit": "mg/L"}, {"measurement": "Water solubility", "setting": "[6]; pH 9, 20°C", "result": 70, "unit": "µg/mL"}, {"measurement": "protection factor", "setting": "[7]; 25 mg ethoxyquin/kg feed (EQ25)", "result": 1.50}, {"measurement": "protection factor", "setting": "[7]; 50 mg ethoxyquin/kg feed (EQ50)", "result": 1.78}, {"measurement": "EC50, shoot fresh weight", "setting": "Pisum sativum (pea)", "result": 181.3, "unit": "mg/kg"}, {"measurement": "loss of EQ content in feed after 3 months", "setting": "[8]; 25–30°C, 55–65% RH, EQ = 50 mg EQ/kg feed (EQ50)", "result": "approximately 40%"}, {"measurement": "range in which considered an efficacious antioxidant in feed", "setting": "[8]; Panel's overall conclusion", "result": "25–50 mg/kg complete feed"}, {"measurement": "effect on performance parameters", "setting": "dairy cows", "result": "had no influence on the performance parameters"}, {"measurement": "concentration at 42 days", "setting": "[9]; kidney, residue in kidney, highest value, cattle, 50 mg EQ/kg complete feed for 42 days, LOQs 1.5–2 µg EQ, EQDM, metabolite A/kg, 0.5–1 µg EQI, DHEQ/kg", "result": 19.9, "unit": "ng/g"}, {"measurement": "concentration at 42 days", "setting": "[9]; liver", "result": 34, "unit": "ng/g"}, {"measurement": "residue in muscle, highest value", "setting": "[9]; cattle, 50 mg EQ/kg complete feed for 42 days", "result": "˂ LOQ"}, {"measurement": "residue in muscle, highest value", "setting": "[9]; cattle, control (0 mg EQ/kg feed), 42 days", "result": "˂ LOQ"}]}
